The source of these data is PubChem BioAssay.

The nature of assay [1]: Her2 expression decrease, cell viability multiplex – SKBR3 breast tumor cells, AlphaScreen, ATP viability, primary screen (AID 461;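 active means Her2 level under about 52% in both replicate screens, with viability over 70% of control, limit read from the data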;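 on Her2 level: lower value means less Her2 protein in the cells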;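 on viability: percent of carrier control wells set as 100% viability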). Particulars: SKBR3 Her2 protein level, 18-24 h, measured here: SKBR3 viability, ATP luminescence, at 10 µM. A general note: Alpha assays give light when donor and acceptor beads are brought close together.
Assay [2] concerns the target Receptor tyrosine-protein kinase erbB-2 (Homo sapiens) (UniProt P04626). Described as above. Particulars: 18-24 h, at 10 µM, stronger effect = lower value.
A short description of assay [3]: reduced viability of SK-BR-3 breast cancer cells – cell-based, 24 h, human, pilot screen (AID 572).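 Further: compound exposure lasted between 18 and 24 h rather than exactly 24 h; 100% = carrier-treated control wells.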 Particulars: SK-BR-3 viability, CellTiter-Glo luminescence, at 10 µM, stronger effect = lower value. (Cellular ATP, detected with luciferase, serves as a proxy for viable cell number.)
A short description of assay [4]: HUVEC growth inhibition – cell-based, human, primary screen (AID 575;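 active means viability at or below 30% in both replicate assays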;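 further: 100% = median of untreated cell wells with 0.1% DMSO on each plate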). Particulars: HUVEC proliferation, CellTiter-Glo luminescence, 72 h; at 10 µM; stronger effect = lower value. The gist of the method: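 Test system – primary HUVEC, no more than 12 passages · Dosing – one dose, 10 µM final, 0.1% DMSO · Times – 72 h treatment at 37 °C · Measured by – ATP-based CellTiter-Glo luminescent read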

Assay [5] in a line: H69AR cell proliferation blockers – human, duplicate replicates, primary screen (AID 580;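 active means viability at or under a set limit in both replicates, limit being median viability minus 3 SD, cut at about 48% in these data, passing the limit was not always enough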;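 further: 100% = mean luminescence of untreated wells and 0% = no signal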). Particulars: H69AR lung tumor cells viability, ATP luminescence, 72 h; at 10 µM; stronger effect = lower value.
The nature of assay [6]: MRP1 drug-resistance reversers in H69AR cells – cell-based, doxorubicin co-treatment, pilot screen (AID 601;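 active means viability loss from added drug above about 55%, and viability with drug at most 40%, in both replicates, limit read from the data, passing the limit was not always enough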). Particulars: CellTiter-Glo, 72 h, at 10 µM; for differential viability (reversal): stronger effect = higher value.
The nature of assay [7]: yeast transport mutant growth inhibition pilot in 384-well plates, post-Golgi transport modulator project (AID 636; in the data active means inhibition above about 31%). Particulars: absorbance 615 nm, about 18 h, stronger effect = higher value.
Assay [8] can be described thus: growth suppression of yeast trafficking mutant, preliminary HTS, modulators of trafficking downstream of Golgi apparatus project, 1536-format plate, OD 615 nm (AID 637; in the data active means inhibition above about 30%). Particulars: yeast transport mutant growth, absorbance 615 nm, 18 h; stronger effect = higher value.
The mark [9] stands for this setting: H69AR cells + 2 uM doxorubicin, measured here: viability with 2 uM doxorubicin, stronger effect = lower value.
Setting [10] is: H69AR cells, compound alone cytotoxicity.

Calls of active or inactive are those of the source.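 How the source made its calls, unless noted: active means viability at or below 10% of carrier control in both of two separate runs; inconclusive means viability at or below 10% in only one of the two runs; inactive means the rest.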

Receptor tyrosine-protein kinase erbB-2 (Homo sapiens), sequence (P04626 whole entry, looked up): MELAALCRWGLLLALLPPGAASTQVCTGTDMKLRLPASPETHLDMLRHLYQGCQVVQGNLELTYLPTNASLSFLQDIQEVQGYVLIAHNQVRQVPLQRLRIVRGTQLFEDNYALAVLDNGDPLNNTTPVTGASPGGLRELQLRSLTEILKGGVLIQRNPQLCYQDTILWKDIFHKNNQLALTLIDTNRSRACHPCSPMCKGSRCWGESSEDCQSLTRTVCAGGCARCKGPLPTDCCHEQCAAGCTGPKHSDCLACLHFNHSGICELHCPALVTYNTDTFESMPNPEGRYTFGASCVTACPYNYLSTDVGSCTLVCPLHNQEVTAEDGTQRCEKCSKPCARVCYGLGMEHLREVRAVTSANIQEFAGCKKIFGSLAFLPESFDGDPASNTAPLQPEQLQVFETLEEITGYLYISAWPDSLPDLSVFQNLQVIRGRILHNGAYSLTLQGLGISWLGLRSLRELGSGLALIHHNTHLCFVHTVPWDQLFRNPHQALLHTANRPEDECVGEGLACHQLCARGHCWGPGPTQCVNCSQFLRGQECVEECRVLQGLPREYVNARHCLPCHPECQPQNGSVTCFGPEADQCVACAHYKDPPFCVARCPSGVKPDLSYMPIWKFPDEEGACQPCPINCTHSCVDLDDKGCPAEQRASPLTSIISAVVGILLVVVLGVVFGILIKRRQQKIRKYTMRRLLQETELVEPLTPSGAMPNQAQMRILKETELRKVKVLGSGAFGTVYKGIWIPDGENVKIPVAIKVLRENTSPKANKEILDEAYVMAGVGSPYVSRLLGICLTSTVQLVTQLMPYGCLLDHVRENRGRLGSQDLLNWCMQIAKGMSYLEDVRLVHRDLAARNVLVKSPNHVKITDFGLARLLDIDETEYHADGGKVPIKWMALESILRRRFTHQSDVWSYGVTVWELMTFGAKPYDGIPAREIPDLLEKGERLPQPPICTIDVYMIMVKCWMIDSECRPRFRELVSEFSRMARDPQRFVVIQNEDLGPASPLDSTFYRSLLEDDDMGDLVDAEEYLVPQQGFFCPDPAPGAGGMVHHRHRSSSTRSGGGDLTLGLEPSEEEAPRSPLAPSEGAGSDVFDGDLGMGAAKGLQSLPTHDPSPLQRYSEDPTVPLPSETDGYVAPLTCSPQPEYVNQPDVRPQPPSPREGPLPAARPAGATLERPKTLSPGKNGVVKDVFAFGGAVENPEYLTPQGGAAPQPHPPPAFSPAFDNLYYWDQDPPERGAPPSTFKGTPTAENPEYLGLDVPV

Regarding `CCCc1nnc(NC(=O)CCC(=O)N2CCN(CCOc3ccc(C)cc3)CC2)s1`, the viability (usually a read-out of living cells in per cent, often relative to untreated cells) in assay [1] was 93.5%; in assay [3] it was 93.5% (inactive); in assay [4], 92% (inactive); in assay [5], 93.2% (inactive); in assay [6] (setting [9]), 99.4%; in assay [6] (setting [10]), 93.2%. Further, the Her2 level in assay [2] is 74% (inactive). The differential viability (reversal) in assay [6] (H69AR cells + 2 uM doxorubicin) was -6.29% (inactive). For the same compound, the inhibition (in general, the change of the read-out against control, counted positive when it falls) in assay [7] was -4.03% (inactive); in assay [8], -2.83% (inactive).
On to `O=C(NCc1ccco1)C1CCN(S(=O)(=O)N2CCC3(CC2)OCCO3)CC1`, for which the viability in assay [1] is 99.5%; in assay [3], 99.5% (inactive); in assay [4] it was 118% (inactive); in assay [5], 100% (inactive); in assay [6] (setting [9]), 85.8%; in assay [6] (setting [10]), 100%. For the same compound, the Her2 level in assay [2] was 92% (inactive). Also, the differential viability (reversal) in assay [6] (H69AR cells + 2 uM doxorubicin) is 14.2% (inactive). Also, the inhibition was -6.89% (inactive) in assay [7] and -7.17% (inactive) in assay [8].
Consider `C/C=C/Cn1c(Br)nc2c1c(=O)[nH]c(=O)n2C`, for which the viability was 101% in assay [1]; 101% (inactive) in assay [3]; 90.7% (inactive) in assay [4]; 93.5% (inactive) in assay [5]; 86.3% in assay [6] (setting [9]); 93.5% in assay [6] (setting [10]). Besides, the Her2 level in assay [2] is 91% (inactive). In assay [6] (H69AR cells + 2 uM doxorubicin), the differential viability (reversal) is 7.23% (inactive). In addition, the inhibition was -6.53% (inactive) in assay [7] and 0.16% (inactive) in assay [8].
In the case of `CCOc1ccccc1C(=O)N1CCN(c2cccc(Cl)c2)CC1`, the viability in assay [1] is 118%; in assay [3], 118% (inactive); in assay [4], 23.3% (active); in assay [5], 28.2% (active); in assay [6] (setting [9]) it was 63.8%; in assay [6] (setting [10]), 28.2%. The Her2 level in assay [2] is 80% (inactive). The differential viability (reversal) in assay [6] (H69AR cells + 2 uM doxorubicin) is -35.7% (inactive). Moreover, the values for the inhibition in assay [7] and in assay [8] were -4.53% (inactive) and 1.15% (inactive), respectively.
Turning to `CC(=O)Nc1ccc(S(=O)(=O)Nc2nc3ccccc3nc2N2CCCC2)cc1`, the viability in assay [1] is 99.5%; in assay [3], 99.5% (inactive); in assay [4], 93.7% (inactive); in assay [5], 92.3% (inactive); in assay [6] (setting [9]) it was 100%; in assay [6] (setting [10]), 92.3%. Further, the Her2 level in assay [2] was 98% (inactive). For the same compound, the differential viability (reversal) in assay [6] (H69AR cells + 2 uM doxorubicin) is -8.08% (inactive). Moreover, the inhibition in assay [7] is -7.87% (inactive); in assay [8], 3.61% (inactive).
Consider `O=C(CS(=O)(=O)c1cn(Cc2ccc(Cl)cc2)c2ccccc12)N1CCCC1`, for which the viability in assay [1] was 81.5%; in assay [3], 81.5% (inactive); in assay [4], 88.2% (inactive); in assay [5] it was 79.3% (inactive); in assay [6] (setting [9]), 82.3%; in assay [6] (setting [10]), 79.3%. The Her2 level in assay [2] was 92% (inactive). The differential viability (reversal) in assay [6] (H69AR cells + 2 uM doxorubicin) is -3.04% (inactive). Also, the inhibition in assay [7] is -5.2% (inactive); in assay [8] it was 1% (inactive).
Consider `CC1=C(C(=O)NC2CCC(C)CC2)C2(CCC(C)CC2)OC1=O` (stereo not given), for which the viability is 112% in assay [1]; 112% (inactive) in assay [3]; 96.2% (inactive) in assay [4]; 90.4% (inactive) in assay [5]; 94.1% in assay [6] (setting [9]); 90.4% in assay [6] (setting [10]). Further, the Her2 level in assay [2] is 84% (inactive). Also, the differential viability (reversal) in assay [6] (H69AR cells + 2 uM doxorubicin) is -3.75% (inactive). In addition, the figures for the inhibition in assay [7] and in assay [8] were -2.27% (inactive) and -5.25% (inactive), respectively.
As to `CCCCOCCCNC(=O)c1cccs1`, the viability was 103% in assay [1]; 103% (inactive) in assay [3]; 97.8% (inactive) in assay [4]; 104% (inactive) in assay [5]; 92.5% in assay [6] (setting [9]); 104% in assay [6] (setting [10]). Moreover, the Her2 level in assay [2] was 102% (inactive). The differential viability (reversal) in assay [6] (H69AR cells + 2 uM doxorubicin) was 11.5% (inactive). In addition, the results for the inhibition in assay [7] and in assay [8] were -2.21% (inactive) and -3.17% (inactive), respectively.
`CC(C)CCNC(=O)CCNS(=O)(=O)c1ccc(Cl)cc1`: the viability in assay [1] is 110%; in assay [3], 110% (inactive); in assay [4], 99.7% (inactive); in assay [5] it was 94.1% (inactive); in assay [6] (setting [9]), 94.4%; in assay [6] (setting [10]), 94.1%. Moreover, the Her2 level in assay [2] is 95% (inactive). For the same compound, the differential viability (reversal) in assay [6] (H69AR cells + 2 uM doxorubicin) is -0.295% (inactive). Besides, the inhibition was -1.71% (inactive) in assay [7] and -4.03% (inactive) in assay [8].
Take `COc1ccc(CNc2nc(NCc3ccc(OC)cc3)n(S(C)(=O)=O)n2)cc1`: the viability in assay [1] is 104%; in assay [3], 104% (inactive); in assay [4], 92.6% (inactive); in assay [5], 110% (inactive); in assay [6] (setting [9]) it was 101%; in assay [6] (setting [10]), 110%. The Her2 level in assay [2] was 114% (inactive). The differential viability (reversal) in assay [6] (H69AR cells + 2 uM doxorubicin) was 8.61% (inactive). The values for the inhibition in assay [7] and in assay [8] were 0% (inactive) and 0.82% (inactive), respectively.
As to `Cn1cccc1Cc1nnc(SCC(=O)Nc2ccc(F)cc2F)n1-c1ccc(F)cc1`, the viability is 84% in assay [1]; 84% (inactive) in assay [3]; 81.6% (inactive) in assay [4]; 94.8% (inactive) in assay [5]; 93.5% in assay [6] (setting [9]); 94.8% in assay [6] (setting [10]). Moreover, the Her2 level in assay [2] was 90.5% (inactive). In assay [6] (H69AR cells + 2 uM doxorubicin), the differential viability (reversal) was 1.3% (inactive). Further, the inhibition is -1.03% (inactive) in assay [7] and -3.5% (inactive) in assay [8].
Consider `CCOC(=O)N1CCN(C(=O)CSCC(=O)Nc2nc(-c3ccc(OC)cc3)cs2)CC1`, for which the viability in assay [1] is 116%; in assay [3] it was 116% (inactive); in assay [4], 77.8% (inactive); in assay [5], 94.9% (inactive); in assay [6] (setting [9]), 93.1%; in assay [6] (setting [10]) it was 94.9%. For the same compound, in assay [2], the Her2 level is 104% (inactive). In addition, the differential viability (reversal) in assay [6] (H69AR cells + 2 uM doxorubicin) was 1.77% (inactive). In addition, the inhibition was -1.3% (inactive) in assay [7] and -6.89% (inactive) in assay [8].
For the compound `Cc1csc2nc(CSc3ccc(Cl)cc3)cn12`, the viability in assay [1] was 97.5%; in assay [3], 97.5% (inactive); in assay [4] it was 80.9% (inactive); in assay [5], 88.2% (inactive); in assay [6] (setting [9]), 72.3%; in assay [6] (setting [10]) it was 88.2%. Also, the Her2 level in assay [2] was 78% (inactive). In assay [6] (H69AR cells + 2 uM doxorubicin), the differential viability (reversal) was 15.9% (inactive). Moreover, the inhibition in assay [7] was -5.87% (inactive); in assay [8], 3.77% (inactive).
For the compound `COc1ccc(CN2CC(C(=O)NCCCOC(C)C)CC2=O)cc1` (stereo not given), the viability in assay [1] is 101%; in assay [3] it was 101% (inactive); in assay [4], 107% (inactive); in assay [5] it was 99.1% (inactive); in assay [6] (setting [9]), 95.2%; in assay [6] (setting [10]), 99.1%. In assay [2], the Her2 level was 90.5% (inactive). Moreover, the differential viability (reversal) in assay [6] (H69AR cells + 2 uM doxorubicin) is 3.83% (inactive). For the same compound, the inhibition in assay [7] was -2.11% (inactive); in assay [8], 0.81% (inactive).
In the case of `O=C1OC2(c3ccccc3)C3CCCC2C13`, the viability in assay [1] was 100%; in assay [3], 100% (inactive); in assay [4], 97.3% (inactive); in assay [5] it was 100% (inactive); in assay [6] (setting [9]), 92.4%; in assay [6] (setting [10]), 100%. Further, the Her2 level in assay [2] is 120% (inactive). For the same compound, the differential viability (reversal) in assay [6] (H69AR cells + 2 uM doxorubicin) is 7.76% (inactive). The inhibition is -6.44% (inactive) in assay [7] and 5.87% (inactive) in assay [8].
